From ChEMBL document CHEMBL4808182, “Discovery of the Soluble Guanylate Cyclase Activator Runcaciguat (BAY 1101042)” (J Med Chem, 2021)
The source made the active and inactive calls. The calls are words filed in the database; no cut-off is given here.

Experiments:
[1] = target: T1, Guanylate cyclase soluble subunit alpha-1 (Rattus norvegicus) (UniProt P19686); assay: Activation of recombinant rat sGC alpha1 subunit expressed in CHO cells assessed as induction of [32P-cGMP] formation using alpha-[32P-GTP] as substrate measured after 6 mins by luminescence assay; type: cell-based; conditions: filed as activator
T1 sequence (whole entry): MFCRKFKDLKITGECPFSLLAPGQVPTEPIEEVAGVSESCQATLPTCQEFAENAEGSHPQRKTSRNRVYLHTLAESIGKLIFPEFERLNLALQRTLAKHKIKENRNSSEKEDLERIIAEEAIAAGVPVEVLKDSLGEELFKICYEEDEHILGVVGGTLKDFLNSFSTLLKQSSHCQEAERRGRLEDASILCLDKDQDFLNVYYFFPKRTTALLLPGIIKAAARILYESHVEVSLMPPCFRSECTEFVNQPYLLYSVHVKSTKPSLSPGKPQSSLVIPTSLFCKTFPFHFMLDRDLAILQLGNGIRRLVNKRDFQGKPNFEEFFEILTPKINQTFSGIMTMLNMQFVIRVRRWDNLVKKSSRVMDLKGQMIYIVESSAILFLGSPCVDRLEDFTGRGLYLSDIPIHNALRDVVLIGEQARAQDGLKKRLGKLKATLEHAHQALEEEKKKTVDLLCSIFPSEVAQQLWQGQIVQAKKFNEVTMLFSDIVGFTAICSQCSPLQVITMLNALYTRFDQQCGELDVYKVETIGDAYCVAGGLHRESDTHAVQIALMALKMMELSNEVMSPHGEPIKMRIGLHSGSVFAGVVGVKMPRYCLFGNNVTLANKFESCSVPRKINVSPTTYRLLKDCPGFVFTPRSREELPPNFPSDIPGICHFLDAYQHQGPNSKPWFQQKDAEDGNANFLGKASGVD

[2] = target: T1, Guanylate cyclase soluble subunit alpha-1 (Rattus norvegicus); assay: Activation of recombinant rat sGC alpha1 subunit expressed in CHO cells assessed as induction of [32P-cGMP] formation by measuring efficacy using alpha-[32P-GTP] as substrate measured after 6 mins by luminescence assay relative to control; type: cell-based; conditions: filed as activator
[3] = Activation of recombinant rat sGC expressed in CHO cells by luminescence assay; type: cell-based; conditions: CHO
Method in brief: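 Stable CHO reporter cell line overexpressing rat sGC; cGMP formation read as luminescence. EC50 from concentration–response. MEC taken as lowest concentration giving at least threefold increase in basal luminescence.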

[4] = Activation of recombinant rat sGC expressed in CHO cells pretreated with ODQ for 3 hrs followed by compound treatment by luminescence assay; type: cell-based
CHO = assay: Activation of recombinant rat sGC expressed in CHO cells in presence of NO-donor S-nitroso N-acetyL-penicillamine by luminescence assay; type: cell-based; conditions: filed as activator
Method in brief: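 Rat sGC-overexpressing CHO reporter cells were treated with test compound combined with NO donor SNAP, and the luminescence signal was read.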

[5] = Volume of distribution at steady state in Wistar rat at 0.3 mg/kg, iv measured up to 24 hrs by LC-MS analysis; type: ADME, organism-based; conditions: in vivo, read-out: Vdss
[6] = Half life in Wistar rat at 0.3 mg/kg, iv measured up to 24 hrs by LC-MS analysis; type: ADME, organism-based; conditions: in vivo
[7] = Oral bioavailability in Wistar rat at 0.3 mg/kg measured up to 24 hrs by LC-MS analysis; type: ADME, organism-based; conditions: in vivo
[8] = Blood clearance in Beagle dog at 0.3 mg/kg, iv measured up to 24 hrs by LC-MS analysis; type: ADME, organism-based, Canis lupus familiaris; conditions: whole blood
[9] = Oral bioavailability in Beagle dog at 0.1 mg/kg measured up to 24 hrs by LC-MS analysis; type: ADME, organism-based, Canis lupus familiaris; conditions: in vivo
[10] = Volume of distribution at steady state in cynomolgus monkey at 0.1 mg/kg, iv measured up to 24 hrs by LC-MS analysis; type: ADME, organism-based, Macaca fascicularis; conditions: in vivo, read-out: Vdss
[11] = Half life in cynomolgus monkey at 0.1 mg/kg, iv measured up to 24 hrs by LC-MS analysis; type: ADME, organism-based, Macaca fascicularis; conditions: in vivo
[12] = Oral bioavailability in cynomolgus monkey at 0.1 mg/kg measured up to 24 hrs by LC-MS analysis; type: ADME, organism-based, Macaca fascicularis; conditions: in vivo
[13] = target: T1, Guanylate cyclase soluble subunit alpha-1 (Rattus norvegicus); assay: Activation of recombinant rat sGC alpha1 subunit expressed in CHO cells assessed as induction of [32P-cGMP] formation by measuring fold change at 100 uM using alpha-[32P-GTP] as substrate measured after 6 mins by luminescence assay; conditions: filed as activator
Method in brief: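 Highly purified recombinant sGC enzyme was tested for stimulation of cGMP production across 0.01 to 100 μM of compound. The read-out was fold activation over basal enzyme activity. The method followed earlier published sGC stimulator/activator characterization.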

[14] = target: T1, Guanylate cyclase soluble subunit alpha-1 (Rattus norvegicus); assay: Activation of recombinant rat sGC alpha1 subunit expressed in CHO cells assessed as induction of [32P-cGMP] formation at 0.01 to 100 uM using alpha-[32P-GTP] as substrate measured after 6 mins in presence of ODQ by luminescence assay; type: cell-based; conditions: filed as activator, dose 0.01-100 µM
Heart [15] = assay: Reduction in coronary perfusion pressure in heart isolated from Wistar rat; type: functional, tissue-based; conditions: dose 0.01-10 µM
Method in brief: (§1)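 Rat hearts in Langendorff perfusion were exposed to 10 nM–10 μM. Coronary perfusion pressure, heart rate, LVDP and +dp/dt were recorded.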

Heart [16] = assay: Reduction in coronary perfusion pressure in heart isolated from Wistar rat at highest concentration relative to control; type: functional; design: scale not given: the % may be the effect or the level left; method in brief: as §1
Rattus norvegicus [17] = organism: Rattus norvegicus; assay: Effect on heart rate in Wistar rat; type: functional; method in brief: as §1
Rattus norvegicus [18] = organism: Rattus norvegicus; assay: Effect on contractility in Wistar rat; type: functional; method in brief: as §1
Rattus norvegicus [19] = assay: Reduction in blood pressure in normotensive Wistar rat at 10 mg/kg, po by radiotelemetry relative to control; type: functional; design: scale not given: the % may be the effect or the level left
Method in brief: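 Conscious normotensive rats with telemetric implants received oral doses of 1, 3 or 10 mg/kg. Mean arterial pressure and heart rate were recorded continuously beyond 24 h.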

Rattus norvegicus [20] = assay: Effect on blood pressure in normotensive Wistar rat at 1 to 3 mg/kg, po by radiotelemetry; type: functional, organism-based; conditions: dose 1-3 mg/kg
Rattus norvegicus [21] = assay: Increase in heart rate in spontaneous hypertensive Wistar rat at 0.1 to 3 mg/kg, po by radiotelemetry relative to control; type: functional; conditions: dose 0.1-3 mg/kg
Method in brief: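 Spontaneously hypertensive rats were given single oral doses of 0.1–3.0 mg/kg. Mean arterial pressure and heart rate were monitored for at least 24 h post dose, as % change.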

Rattus norvegicus [22] = assay: In vivo activation of sGC in po dosed renin-transgenic rat carrying [RenTG(mRRen2)27] gene assessed as decrease in proteinuria pretreated with NO-synthase inhibitor L-NAME followed by compound administration twice daily for 21 days; type: functional, organism-based; conditions: dose 1-10 mg/kg, time 21.0 day
Method in brief: (§2)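 L-NAME-treated renin transgenic rats were dosed BID. At study end, protein-to-creatinine ratio (mg/mmol) came from urinary protein and creatinine. Creatinine clearance (mL/min) came from plasma and urinary creatinine plus urine volume.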

Rattus norvegicus [23] = assay: In vivo activation of sGC in po dosed renin-transgenic rat carrying [RenTG(mRRen2)27] gene assessed as increase in creatinine clearance pretreated with NO-synthase inhibitor L-NAME followed by compound administration twice daily for 21 days; type: functional, organism-based; conditions: dose 1-10 mg/kg, time 21.0 day; method in brief: as §2
Rattus norvegicus [24] = assay: Cardioprotective activity in renin-transgenic rat carrying [[…]] gene assessed as reduction in heart hypertrophy at 1 to 10 mg/kg, po bid for 21 days; type: functional, organism-based; conditions: dose 1-10 mg/kg, time 21.0 day
[25] = Induction of CYP3A4 in human hepatocytes using phenacetin as substrate incubated for 60 mins by LC-MS/MS analysis; conditions: 1 h

C[C@H]([C@H](C(=O)Nc1cc([C@@H](CC(=O)O)C2CC2)ccc1Cl)c1ccc(Cl)cc1)C(F)(F)F [RUNCACIGUAT] gave an MEC [1] of 1.8 nM, an Efficacy [2] of 58% and an EC50 [3] of 11.2 nM. The EC50 [4] was 2.1 nM, the Activity (CHO) was “Active” and the Vd [5] was 1.4 L/kg. The half-life [6] was 7.5 h, the bioavailability [7] was 95% and the clearance [8] was 23.3 mL/min/kg. It also gave a bioavailability [9] of 48%, a Vd [10] of 1.4 L/kg and a half-life [11] of 10 h. The bioavailability [12] was 81%, the fold change (FC) [13] was 9.3 and the Activity [14] was “Active”. The Activity (Heart [15]) was “Dose-Dependent Effect”, the Activity (Heart [16]) was 45% and the Activity (Rattus norvegicus [17]) was “inactive”. The Activity (Rattus norvegicus [18]) was “inactive”, the Activity (Rattus norvegicus [19]) was “<=15%” and the Activity (Rattus norvegicus [20]) was “inactive”. For the same compound, the Activity (Rattus norvegicus [21]) was “<=20%”, the Activity (Rattus norvegicus [22]) was “Dose-Dependent Effect” and the Activity (Rattus norvegicus [23]) was “Dose-Dependent Effect”. The Activity (Rattus norvegicus [24]) was “Active” and the Activity [25] was 256 nM.
